Results as given in ChEMBL document CHEMBL1124499, “Metabolism of 3-(p-chlorophenyl)pyrrolidine. Structural effects in conversion of a prototype gamma-aminobutyric acid prodrug to lactam and gamma-aminobutyric acid type metabolites” (J Med Chem, 1989).
Calls of active or inactive are those of the source.

Key:
Mus musculus [1] = experiment: Anticonvulsant activity by using subcutaneous pentylenetetrazole (Metrazol) seizure threshold test in mice; Inactive; type: functional, organism-based
Mus musculus [2] = species: Mus musculus; experiment: Anticonvulsant activity by using bicuculline test in mice; Inactive; type: functional, organism-based
Rattus norvegicus [3] = species: Rattus norvegicus; experiment: Amount of metabolite produced in liver of rat at a concentration of 12000 g of the compound; type: functional
Rattus norvegicus [4] = species: Rattus norvegicus; experiment: Amount of metabolite produced in brain of rat at a concentration of 700 g of the compound; type: functional
Rattus norvegicus [5] = species: Rattus norvegicus; experiment: Amount of metabolite produced in liver of rat at a concentration of 700 g of the compound; type: functional
Mus musculus [6] = experiment: Anticonvulsant activity by using subcutaneous pentylenetetrazole (Metrazol) seizure threshold test in mice; type: functional; details: for ED50: sc
Mus musculus [7] = species: Mus musculus; experiment: Anticonvulsant activity by using rotarod toxicity test in mice; type: functional
Rattus norvegicus [8] = species: Rattus norvegicus; experiment: Amount of metabolite produced in brain of rat at a concentration of 12000 g of the compound; type: functional
Mus musculus [9] = species: Mus musculus; experiment: Anticonvulsant activity by using maximal electroshock seizure test in mice; type: functional
Mus musculus [10] = species: Mus musculus; experiment: Anticonvulsant activity by using bicuculline test in mice; type: functional
Rattus norvegicus [11] = experiment: Number of rats displaying convulsions by pretreatment with 55 mg/kg of compound (ip) in the presence of isoniazid after 49 mins out of 8 rats tested; type: functional
Summary of the method: (§1)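 Male Wistar rats were pretreated with test agent at 55 mg/kg ip (200 mg/mL in saline or DMSO), then given isoniazid 425 mg/kg sc (180 mg/mL in saline).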

Rattus norvegicus [12] = experiment: Number of rats died by pretreatment with 55 mg/kg of compound (ip) in the presence of isoniazid after 49 mins out of 8 rats tested; type: organism-based; design: dose 55 mg/kg; details: in vivo; summary of the method: as §1
Rattus norvegicus [13] = experiment: Number of rats died by pretreatment with 55 mg/kg of compound (ip) in the presence of isoniazid after 63 mins out of 6 rats tested; type: functional; summary of the method: as §1
Rattus norvegicus [14] = species: Rattus norvegicus; experiment: Amount of metabolite alpha-baclofen lactam produced in liver of rat at a concentration of 12000 g of the compound; type: functional
Rattus norvegicus [15] = species: Rattus norvegicus; experiment: Amount of metabolite alpha-baclofen lactam produced in brain of rat at a concentration of 700 g of the compound; type: functional
Rattus norvegicus [16] = species: Rattus norvegicus; experiment: Amount of metabolite alpha-baclofen produced in brain of rat at a concentration of 12000 g of the compound; None detected; type: functional, organism-based
Rattus norvegicus [17] = experiment: In vivo formation of baclofen in 3h after administration of 55 mg/kg of compound intraperitoneally into 3 rats; type: functional, organism-based; design: dose 55 mg/kg
Summary of the method: (§2)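 Male Wistar rats housed in metabolism cages were given 55 mg/kg prodrug ip. Urine was collected at 3 and 6 h and assayed by HPLC/EC; cumulative amount is reported per rat. One rat was decapitated at 3 h, and its brain was homogenized in Tris-KCl and assayed by HPLC/EC.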

Rattus norvegicus [18] = experiment: In vivo formation of baclofen in 4 hr after administration of 5.5 mg/kg of compound intraperitoneally into 4 rats; type: functional, organism-based; design: dose 5.5 mg/kg
Rattus norvegicus [19] = experiment: In vivo formation of baclofen in 0-3 hr after administration of 55 mg/kg of compound intraperitoneally into 1r at; type: functional, organism-based; design: dose 55 mg/kg; summary of the method: as §2
Rattus norvegicus [20] = experiment: In vivo formation of alpha-baclofen in 3-6h after administration of 55 mg/kg of compound intraperitoneally into 2 rats; type: functional, organism-based; design: dose 55 mg/kg; summary of the method: as §2
Rattus norvegicus [21] = experiment: In vivo formation of alpha-baclofen in 3-6h after administration of 55 mg/kg of compound intraperitoneally into 1r at; type: functional, organism-based; design: dose 55 mg/kg; summary of the method: as §2
Rattus norvegicus [22] = species: Rattus norvegicus; experiment: Amount of metabolite alpha-baclofen produced in liver of rat at a concentration of 12000 g of the compound; None detected; type: functional, organism-based
Rattus norvegicus [23] = experiment: In vivo formation of alpha-baclofen in 0-3 hr after administration of 55 mg/kg of compound intraperitoneally into 1r at; type: functional, organism-based; design: dose 55 mg/kg; summary of the method: as §2
Rattus norvegicus [24] = species: Rattus norvegicus; experiment: Amount of metabolite alpha-baclofen produced in brain of rat at a concentration of 700 g of the compound; None detected; type: functional, organism-based
Rattus norvegicus [25] = experiment: In vivo formation of baclofen in 3-6h after administration of 55 mg/kg of compound intraperitoneally into 2 rats; type: functional, organism-based; design: dose 55 mg/kg; summary of the method: as §2
Rattus norvegicus [26] = experiment: Number of rats displaying convulsions by pretreatment with 55 mg/kg of compound (ip) in the presence of isoniazid after 63 mins out of 6 rats tested; type: functional; summary of the method: as §1
Rattus norvegicus [27] = experiment: In vivo formation of baclofen in 0-3 hr after administration of 55 mg/kg of compound intraperitoneally into 2 rats; type: functional, organism-based; design: dose 55 mg/kg; summary of the method: as §2
Rattus norvegicus [28] = experiment: In vivo formation of alpha-baclofen in 0-3 hr after administration of 55 mg/kg of compound intraperitoneally into 2 rats; type: functional, organism-based; design: dose 55 mg/kg; summary of the method: as §2
Rattus norvegicus [29] = species: Rattus norvegicus; experiment: Amount of metabolite alpha-baclofen produced in liver of rat at a concentration of 700 g of the compound; None detected; type: functional, organism-based
Rattus norvegicus [30] = species: Rattus norvegicus; experiment: Amount of metabolite alpha-baclofen lactam produced in liver of rat at a concentration of 700 g of the compound; type: functional
Rattus norvegicus [31] = experiment: In vivo formation of baclofen in 3-6h after administration of 55 mg/kg of compound intraperitoneally into 1r at; type: functional, organism-based; design: dose 55 mg/kg; summary of the method: as §2
Rattus norvegicus [32] = species: Rattus norvegicus; experiment: Amount of metabolite alpha-baclofen lactam produced in brain of rat at a concentration of 12000 g of the compound; type: functional
Rattus norvegicus [33] = experiment: In vivo formation of baclofen in 2 hr after administration of 5.5 mg/kg of compound intraperitoneally into 4 rats; type: functional, organism-based; design: dose 5.5 mg/kg

With `O=C1NC(=O)C(c2ccccc2)(c2ccccc2)N1` the ED50 (Mus musculus [1]) was “inactive” and the ED50 (Mus musculus [2]) was “inactive”.

`NCC(CC(=O)O)c1ccc(Cl)cc1` (centres undefined) [BACLOFEN] was tested, and the Activity (Rattus norvegicus [3]) was 0.13 µg/mL, the Activity (Rattus norvegicus [4]) was 0.162 µg/mL and the Activity (Rattus norvegicus [5]) was 0.197 µg/mL. For the same compound, the Dose (Mus musculus [6]) was 50 mg/kg, the TD50 (Mus musculus [7]) was 47 mg/kg and the Activity (Rattus norvegicus [8]) was 0.097 µg/mL. The ED50 (Mus musculus [9]) was over 600 mg/kg.

`CCCC(CCC)C(=O)O` [VALPROIC ACID] was tested, and the ED50 (Mus musculus [6]) was 149 mg/kg and the ED50 (Mus musculus [10]) was 360 mg/kg.

Work on `CCC1(c2ccccc2)C(=O)NC(=O)NC1=O` [PHENOBARBITAL] yielded an ED50 (Mus musculus [6]) of 13 mg/kg, an ED50 (Mus musculus [10]) of 38 mg/kg and a TD50 (Mus musculus [7]) of 69 mg/kg. For the same compound, the ED50 (Mus musculus [9]) was 22 mg/kg.

Work on `O=C1CC(c2ccc(Cl)cc2)CN1` (centres undefined) yielded an Activity (Rattus norvegicus [3]) of 14.6 µg/mL, an Activity (Rattus norvegicus [4]) of 2.11 µg/mL and an Activity (Rattus norvegicus [11]) of 2. For the same compound, the Activity (Rattus norvegicus [5]) was 26.4 µg/mL, the ED50 (Mus musculus [6]) was 41 mg/kg and the ED50 (Mus musculus [10]) was 143 mg/kg. The TD50 (Mus musculus [7]) was 117 mg/kg, the Activity (Rattus norvegicus [8]) was 0.28 µg/mL and the “No. of rats died” value (Rattus norvegicus [12]) was 1. It also gave an ED50 (Mus musculus [9]) of 68 mg/kg.

`NC(=O)CCC/N=C(\c1ccc(Cl)cc1)c1cc(F)ccc1O` [PROGABIDE] was tested, and the ED50 (Mus musculus [6]) was 30 mg/kg, the ED50 (Mus musculus [10]) was 20 mg/kg and the ED50 (Mus musculus [9]) was 75 mg/kg.

For `Clc1ccc(C2CCNC2)cc1` (centres undefined), the Activity (Rattus norvegicus [13]) was 0, the Activity (Rattus norvegicus [14]) was 24.5 µg/mL and the Activity (Rattus norvegicus [15]) was 0.5 µg/mL. For the same compound, the Activity (Rattus norvegicus [16]) was “Not detected”, the Concentration (Rattus norvegicus [17]) was 24.3 ng/g and the Concentration (Rattus norvegicus [18]) was 0.12 µg/mL. The Concentration (Rattus norvegicus [19]) was 2 µg/mL, the Concentration (Rattus norvegicus [20]) was 2.3 µg/mL and the Concentration (Rattus norvegicus [21]) was 2.6 µg/mL. For the same compound, the Activity (Rattus norvegicus [22]) was “Not detected”, the Concentration (Rattus norvegicus [23]) was 0.5 µg/mL and the Activity (Rattus norvegicus [24]) was “Not detected”. It also gave a Concentration (Rattus norvegicus [25]) of 9.4 µg/mL, an Activity (Rattus norvegicus [26]) of 6 and a Concentration (Rattus norvegicus [27]) of 0 µg/mL. For the same compound, the Concentration (Rattus norvegicus [28]) was 0 µg/mL, the Activity (Rattus norvegicus [29]) was “Not detected” and the Activity (Rattus norvegicus [30]) was 46.7 µg/mL. The Concentration (Rattus norvegicus [31]) was 16 µg/mL, the Activity (Rattus norvegicus [32]) was 0.21 µg/mL and the Concentration (Rattus norvegicus [33]) was 0.04 µg/mL.
